What was measured:
Conditions in all cases: in vivo
[1] = tested on: Rattus norvegicus; assay: The biodistribution of the [125I]-labeled compound in rats after intravenous injection was evaluated in muscle at 1.00 hrs; value ranges from 0.03-0.04 (ID.kg/g); format: ADME, organism-based, Muscle tissue
Procedure, shortened: (§1)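 Male Sprague-Dawley rats (250–300 g) under ether anesthesia given iv 0.1 mL saline containing 10–15 μCi of NCA ¹²⁵I-labeled agent (chloramine-T iodination, HPLC-purified). Groups of 3 killed at 0.25, 1 and 4 h. Blood and tissues excised, weighed and γ-counted. Values are mean (range) of % injected dose × body mass (kg) per gram of tissue.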

[2] = tested on: Rattus norvegicus; assay: The biodistribution of the [125I]-labeled compound in rats after intravenous injection was evaluated in liver at 1.00 hrs; value ranges from 0.54-0.58 (ID.kg/g); format: ADME, organism-based
Procedure, shortened: (§2)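 Male Sprague-Dawley rats (250–300 g), under ether anesthesia, given 10–15 μCi of the NCA ¹²⁵I-labeled agent iv in 0.1 mL saline. Groups of N = 3 were killed at 0.25, 1 or 4 h. Blood and tissues were removed, weighed and counted in a γ-well scintillation counter. Values are mean % ID·kg/g (range).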

[3] = tested on: Rattus norvegicus; assay: The biodistribution of the [125I]-labeled compound in rats after intravenous injection was evaluated in muscle at 4.00 hrs (ID.kg/g); format: ADME, organism-based, Muscle tissue; procedure, shortened: as §1
[4] = tested on: Rattus norvegicus; assay: The biodistribution of the [125I]-labeled compound in rats after intravenous injection was evaluated in fat at 0.25 hr (ID. kg/g); format: ADME, organism-based, Adipose tissue
Procedure, shortened: (§3)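 Male Sprague-Dawley rats (250–300 g) under ether anesthesia were given an iv injection of no-carrier-added 125I-labelled agent (10–15 μCi in 0.1 mL saline). The agent was iodinated with chloramine-T in acetate buffer and purified by C-18 HPLC. Groups of N = 3 were killed at 0.25, 1 and 4 h. Blood and tissues were weighed and γ-counted. Values are % ID·kg/g, mean (range).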

[5] = tested on: Rattus norvegicus; assay: The biodistribution of the [125I]-labeled compound in rats after intravenous injection was evaluated in thyroid at 1.00 hrs; value ranges from 2.56-3.24 (ID.kg/g); format: ADME, organism-based, Thyroid gland; procedure, shortened: as §1
[6] = tested on: Rattus norvegicus; assay: The biodistribution of the [125I]-labeled compound in rats after intravenous injection was evaluated in fat at 4.00 hrs; value ranges from 0.07-0.09 (ID.kg/g); format: ADME, organism-based, Adipose tissue; procedure, shortened: as §3
[7] = tested on: Rattus norvegicus; assay: The biodistribution of the [125I]-labeled compound in rats after intravenous injection was evaluated in blood at 0.25 hrs (ID.kg/g); format: ADME, organism-based; procedure, shortened: as §3
[8] = tested on: Rattus norvegicus; assay: The biodistribution of the [125I]-labeled compound in rats after intravenous injection was evaluated in adrenal at 0.25 hrs; value ranges from 1.25-1.44 (ID.kg/g); format: ADME, organism-based; procedure, shortened: as §3
[9] = tested on: Rattus norvegicus; assay: The biodistribution of the [125I]-labeled compound in rats after intravenous injection was evaluated in kidney at 1.00 hrs; value ranges from 0.26-0.35 (ID.kg/g); format: ADME, organism-based; procedure, shortened: as §2
[10] = tested on: Rattus norvegicus; assay: The biodistribution of the [125I]-labeled compound in rats after intravenous injection was evaluated in lung at 0.25 hrs; value ranges from 0.52-0.58 (ID.kg/g); format: ADME, organism-based; procedure, shortened: as §2
[11] = tested on: Rattus norvegicus; assay: The biodistribution of the [125I]-labeled compound in rats after intravenous injection was evaluated in brain at 1.00 hrs; value ranges from 0.14-0.15 (ID.kg/g); format: ADME, organism-based; procedure, shortened: as §3
[12] = tested on: Rattus norvegicus; assay: The biodistribution of the [125I]-labeled compound in rats after intravenous injection was evaluated in lung at 4.00 hrs (ID.kg/g); format: ADME, organism-based; procedure, shortened: as §2
[13] = tested on: Rattus norvegicus; assay: The biodistribution of the [125I]-labeled compound in rats after intravenous injection was evaluated in blood at 1.00 hrs (ID.kg/g); format: ADME, organism-based; procedure, shortened: as §3
[14] = tested on: Rattus norvegicus; assay: The biodistribution of the [125I]-labeled compound in rats after intravenous injection was evaluated in heart at 4.00 hrs; value ranges from 0.04-0.06 (ID.kg/g); format: ADME, organism-based; procedure, shortened: as §2
[15] = tested on: Rattus norvegicus; assay: The biodistribution of the [125I]-labeled compound in rats after intravenous injection was evaluated in muscle at 0.25 hrs; value ranges from 0.03-0.04 (ID.kg/g); format: ADME, organism-based, Muscle tissue; procedure, shortened: as §1
[16] = tested on: Rattus norvegicus; assay: The biodistribution of the [125I]-labeled compound in rats after intravenous injection was evaluated in adrenal at 1.00 hrs; value ranges from 0.84-1.04 (ID.kg/g); format: ADME, organism-based; procedure, shortened: as §3
[17] = tested on: Rattus norvegicus; assay: The biodistribution of the [125I]-labeled compound in rats after intravenous injection was evaluated in lung at 1.00 hrs; value ranges from 0.34-0.43 (ID.kg/g); format: ADME, organism-based; procedure, shortened: as §2
[18] = tested on: Rattus norvegicus; assay: The biodistribution of the [125I]-labeled compound in rats after intravenous injection was evaluated in kidney at 4.00 hrs; value ranges from 0.26-0.35 (ID.kg/g); format: ADME, organism-based; procedure, shortened: as §2
[19] = tested on: Rattus norvegicus; assay: The biodistribution of the [125I]-labeled compound in rats after intravenous injection was evaluated in thyroid at 4.00 hrs; value ranges from 14.14-15.81 (ID.kg/g); format: ADME, organism-based, Thyroid gland; procedure, shortened: as §1
[20] = tested on: Rattus norvegicus; assay: The biodistribution of the [125I]-labeled compound in rats after intravenous injection was evaluated in liver at 0.25 hr; value ranges from 0.69-1.03 (ID.kg/g); format: ADME, organism-based; procedure, shortened: as §2
[21] = tested on: Rattus norvegicus; assay: The biodistribution of the [125I]-labeled compound in rats after intravenous injection was evaluated in blood at 4.00 hrs; value ranges from […]-0.09 (ID.kg/g); format: ADME, organism-based; procedure, shortened: as §3
[22] = tested on: Rattus norvegicus; assay: The biodistribution of the [125I]-labeled compound in rats after intravenous injection was evaluated in kidney at 0.25 hr; value ranges from 0.28-0.32 (ID.kg/g); format: ADME, organism-based; procedure, shortened: as §2
[23] = tested on: Rattus norvegicus; assay: The biodistribution of the [125I]-labeled compound in rats after intravenous injection was evaluated in liver at 4.00 hrs; value ranges from 0.40-0.61 (ID.kg/g); format: ADME, organism-based; procedure, shortened: as §2
[24] = tested on: Rattus norvegicus; assay: The biodistribution of the [125I]-labeled compound in rats after intravenous injection was evaluated in fat at 1.00 hrs; value ranges from 0.07-0.09 (ID.kg/g); format: ADME, organism-based, Adipose tissue; procedure, shortened: as §3
[25] = tested on: Rattus norvegicus; assay: The biodistribution of the [125I]-labeled compound in rats after intravenous injection was evaluated in brain at 0.25 hrs; value ranges from 0.23-0.25 (ID.kg/g); format: ADME, organism-based; procedure, shortened: as §3
[26] = tested on: Rattus norvegicus; assay: The biodistribution of the [125I]-labeled compound in rats after intravenous injection was evaluated in brain at 4.00 hrs; value ranges from 0.04-0.05 (ID.kg/g); format: ADME, organism-based; procedure, shortened: as §3
[27] = tested on: Rattus norvegicus; assay: The biodistribution of the [125I]-labeled compound in rats after intravenous injection was evaluated in heart at 1.00 hrs; value ranges from 0.08-0.09 (ID.kg/g); format: ADME, organism-based; procedure, shortened: as §3
[28] = tested on: Rattus norvegicus; assay: The biodistribution of the [125I]-labeled compound in rats after intravenous injection was evaluated in adrenal at 4.00 hrs; value ranges from 0.20-0.32 (ID.kg/g); format: ADME, organism-based; procedure, shortened: as §3
[29] = tested on: Rattus norvegicus; assay: The biodistribution of the [125I]-labeled compound in rats after intravenous injection was evaluated in thyroid at 0.25 hrs; value ranges from 1.31-2.46( ID.kg/g); format: ADME, organism-based, Thyroid gland; procedure, shortened: as §1
[30] = tested on: Rattus norvegicus; assay: The biodistribution of the [125I]-labeled compound in rats after intravenous injection was evaluated in heart at 0.25 hrs (ID.kg/g); format: ADME, organism-based; procedure, shortened: as §3

Q: CCN1CCN(c2ccc(I)cc2)CC1 was tested. Which Biodistribution [1] did it give?
A: 0.04%

Q: And the Biodistribution [2]?
A: 0.58%

Q: And the Biodistribution [3]?
A: 0.02 %ID·kg/g

Q: And the Biodistribution [4]?
A: 0.09 % ID·kg/g

Q: What about the Biodistribution [5] of the same compound?
A: 3.24%

Q: What about the Biodistribution [6] of the same compound?
A: 0.09%

Q: And the Biodistribution [7]?
A: 0.04 % ID·kg/g

Q: And the Biodistribution [8]?
A: 1.44%

Q: And the Biodistribution [9]?
A: 0.35%

Q: What about the Biodistribution [10] of the same compound?
A: 0.58%

Q: And the Biodistribution [11]?
A: 0.16%

Q: And the Biodistribution [12]?
A: 0.17%

Q: What about the Biodistribution [13] of the same compound?
A: 0.07 % ID·kg/g

Q: And the Biodistribution [14]?
A: 0.06%

Q: And the Biodistribution [15]?
A: 0.04%

Q: And the Biodistribution [16]?
A: 1.04%

Q: And the Biodistribution [17]?
A: 0.43%

Q: What about the Biodistribution [18] of the same compound?
A: 0.35%

Q: What about the Biodistribution [19] of the same compound?
A: 15.81%

Q: What about the Biodistribution [20] of the same compound?
A: 1.03%

Q: What about the Biodistribution [21] of the same compound?
A: 0.09%

Q: And the Biodistribution [22]?
A: 0.38%

Q: What about the Biodistribution [23] of the same compound?
A: 0.61%

Q: What about the Biodistribution [24] of the same compound?
A: 0.09%

Q: And the Biodistribution [25]?
A: 0.25%

Q: And the Biodistribution [26]?
A: 0.05%

Q: And the Biodistribution [27]?
A: 0.09%

Q: What about the Biodistribution [28] of the same compound?
A: 0.32%

Q: What about the Biodistribution [29] of the same compound?
A: 2.46%

Q: What about the Biodistribution [30] of the same compound?
A: 0.1%

— ChEMBL document CHEMBL1123589, “Phenylpiperazine-based radiopharmaceuticals for brain imaging. 3. Synthesis and evaluation of radioiodinated 1-alkyl-4-phenylpiperazines” (J Med Chem, 1987)
